From ChEMBL document CHEMBL3046321, “Preparation of achiral and chiral (E)-enaminopyran-2,4-diones and their phytotoxic activity” (2009)

What follows are compounds tested on Urochloa decumbens (assay: Phytotoxicity against Urochloa decumbens pregerminated seeds assessed as inhibition of root biomass development at 5x10'-4 mol/l at 28 degC after 24 to 48 hr by sand based radicle elongation assay).
Type: functional

SMILES	inhibition at 500 µM
COC(=O)[C@H](C)N/C(C)=C1\C(=O)C=C(C)OC1=O	46%
COC(=O)CN/C(C)=C1\C(=O)C=C(C)OC1=O	44%
CC1=CC(=O)/C(=C(/C)Nc2cc([N+](=O)[O-])ccc2O)C(=O)O1	15%
CC[C@H](C)N/C(C)=C1\C(=O)C=C(C)OC1=O	66%
CC(=O)C1C(=O)C=C(C)OC1=O (configuration not stated) [DEHYDROACETIC ACID]	41%

What follows are compounds tested on Ipomoea grandifolia (assay: Phytotoxicity against Ipomoea grandifolia pre-germinated seeds assessed as inhibition of aerial parts development at 5x10'-4 mol/l at 28 degC after 24 to 48 hr by sand based radicle elongation assay).
Type: functional

SMILES	inhibition at 500 µM
COC(=O)[C@@H](N/C(C)=C1\C(=O)C=C(C)OC1=O)C(C)C	68%
COC(=O)[C@H](C)N/C(C)=C1\C(=O)C=C(C)OC1=O	57%
COC(=O)CN/C(C)=C1\C(=O)C=C(C)OC1=O	42%
CC1=CC(=O)/C(=C(/C)Nc2cc([N+](=O)[O-])ccc2O)C(=O)O1	76%
CC[C@H](C)N/C(C)=C1\C(=O)C=C(C)OC1=O	84%
CC1=CC(=O)/C(=C(/C)NCc2ccccc2)C(=O)O1	84%

The compounds below were run on Ipomoea grandifolia (assay: Phytotoxicity against Ipomoea grandifolia pre-germinated seeds assessed as inhibition of root biomass development at 5x10'-4 mol/l at 28 degC after 24 to 48 hr by sand based radicle elongation assay).
Type: functional

SMILES	inhibition at 500 µM
COC(=O)[C@@H](N/C(C)=C1\C(=O)C=C(C)OC1=O)C(C)C	65%
COC(=O)[C@H](C)N/C(C)=C1\C(=O)C=C(C)OC1=O	62%
COC(=O)CN/C(C)=C1\C(=O)C=C(C)OC1=O	34%
CC1=CC(=O)/C(=C(/C)Nc2cc([N+](=O)[O-])ccc2O)C(=O)O1	81%
CC[C@H](C)N/C(C)=C1\C(=O)C=C(C)OC1=O	81%
CC1=CC(=O)/C(=C(/C)NCc2ccccc2)C(=O)O1	81%

Each compound was assayed on Urochloa decumbens (assay: Phytotoxicity against Urochloa decumbens seeds assessed as inhibition of aerial parts development at 5x10'-5 mol/kg measured at 21 days after seed sowing by green house trials).
Type: functional

SMILES	inhibition (INH)
COC(=O)[C@@H](N/C(C)=C1\C(=O)C=C(C)OC1=O)C(C)C	-47.4%
COC(=O)[C@H](C)N/C(C)=C1\C(=O)C=C(C)OC1=O	33.3%
COC(=O)CN/C(C)=C1\C(=O)C=C(C)OC1=O	33.3%
CC1=CC(=O)/C(=C(/C)Nc2cc(Cl)c([N+](=O)[O-])cc2O)C(=O)O1	-20.3%
CC1=CC(=O)/C(=C(/C)Nc2cc([N+](=O)[O-])ccc2O)C(=O)O1	15%
CC[C@H](C)N/C(C)=C1\C(=O)C=C(C)OC1=O	70.8%
CC1=CC(=O)/C(=C(/C)NCc2ccccc2)C(=O)O1	22.8%
CC(=O)C1C(=O)C=C(C)OC1=O (configuration not stated) [DEHYDROACETIC ACID]	-41.2%

These compounds were tested on Urochloa decumbens (assay: Phytotoxicity against Urochloa decumbens seeds assessed as inhibition of root biomass development at 5x10'-5 mol/kg measured at 21 days after seed sowing by green house trials).
Type: functional

SMILES	inhibition (INH)
COC(=O)[C@@H](N/C(C)=C1\C(=O)C=C(C)OC1=O)C(C)C	-45.7%
COC(=O)[C@H](C)N/C(C)=C1\C(=O)C=C(C)OC1=O	43.4%
COC(=O)CN/C(C)=C1\C(=O)C=C(C)OC1=O	43.3%
CC1=CC(=O)/C(=C(/C)Nc2cc(Cl)c([N+](=O)[O-])cc2O)C(=O)O1	-24%
CC1=CC(=O)/C(=C(/C)Nc2cc([N+](=O)[O-])ccc2O)C(=O)O1	15.3%
CC[C@H](C)N/C(C)=C1\C(=O)C=C(C)OC1=O	65.5%
CC1=CC(=O)/C(=C(/C)NCc2ccccc2)C(=O)O1	39.3%
CC(=O)C1C(=O)C=C(C)OC1=O (configuration not stated) [DEHYDROACETIC ACID]	-67.7%

Each compound was assayed on Ipomoea grandifolia (assay: Phytotoxicity against Ipomoea grandifolia seeds assessed as inhibition of aerial parts development at 5x10'-5 mol/kg measured at 21 days after seed sowing by green house trials).
Type: functional

SMILES	inhibition (INH)
COC(=O)[C@@H](N/C(C)=C1\C(=O)C=C(C)OC1=O)C(C)C	67.7%
COC(=O)[C@H](C)N/C(C)=C1\C(=O)C=C(C)OC1=O	56.9%
COC(=O)CN/C(C)=C1\C(=O)C=C(C)OC1=O	41.7%
CC1=CC(=O)/C(=C(/C)Nc2cc(Cl)c([N+](=O)[O-])cc2O)C(=O)O1	43.7%
CC1=CC(=O)/C(=C(/C)Nc2cc([N+](=O)[O-])ccc2O)C(=O)O1	78.9%
CC[C@H](C)N/C(C)=C1\C(=O)C=C(C)OC1=O	84.4%
CC1=CC(=O)/C(=C(/C)NCc2ccccc2)C(=O)O1	85.9%
CC(=O)C1C(=O)C=C(C)OC1=O (configuration not stated) [DEHYDROACETIC ACID]	7.6%

The compounds below were run on Cucumis sativus (assay: Phytotoxic activity against Cucumis sativus (cucumber)seeds assessed as inhibition of radicle growth at 10^-3 mol/l at 25 degC after 72 hr by filter-paper based radicle elongation assay).
Type: functional
Procedure, shortened: (§1)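 Test compounds suspended and sonicated 5 min. Aliquots of 4 mL wetted two sheets of filter paper in glass Petri dishes, with 20 seeds per dish. Tested at 10⁻⁴ and 10⁻³ mol L⁻¹. Incubated 72 h at 25 °C under fluorescent light. Radicle length measured and germination recorded (radicle ≥1 mm). Completely randomized design, five replications. Results as % radicle growth inhibition vs untreated controls; Tukey's test, P 0.05.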

SMILES	inhibition at 1000 µM
COC(=O)[C@@H](N/C(C)=C1\C(=O)C=C(C)OC1=O)C(C)C	80.8%
COC(=O)[C@H](C)N/C(C)=C1\C(=O)C=C(C)OC1=O	76.3%
COC(=O)CN/C(C)=C1\C(=O)C=C(C)OC1=O	69.1%
CC1=CC(=O)/C(=C(/C)Nc2cc(Cl)c([N+](=O)[O-])cc2O)C(=O)O1	81.4%
CC1=CC(=O)/C(=C(/C)Nc2cc([N+](=O)[O-])ccc2O)C(=O)O1	58.1%
CC[C@H](C)N/C(C)=C1\C(=O)C=C(C)OC1=O	87.5%
CC1=CC(=O)/C(=C(/C)NCc2ccccc2)C(=O)O1	65.5%
CC(=O)C1C(=O)C=C(C)OC1=O (configuration not stated) [DEHYDROACETIC ACID]	87.6%

These compounds were tested on Cucumis sativus (assay: Phytotoxic activity against Cucumis sativus (cucumber)seeds assessed as inhibition of radicle growth at 10^-4 mol/l at 25 degC after 72 hr by filter-paper based radicle elongation assay).
Type: functional
Procedure, shortened: as §1

SMILES	inhibition at 100 µM
COC(=O)[C@@H](N/C(C)=C1\C(=O)C=C(C)OC1=O)C(C)C	-6.4%
COC(=O)[C@H](C)N/C(C)=C1\C(=O)C=C(C)OC1=O	-0.3%
COC(=O)CN/C(C)=C1\C(=O)C=C(C)OC1=O	-15.3%
CC1=CC(=O)/C(=C(/C)Nc2cc(Cl)c([N+](=O)[O-])cc2O)C(=O)O1	21.8%
CC1=CC(=O)/C(=C(/C)Nc2cc([N+](=O)[O-])ccc2O)C(=O)O1	-12.4%
CC[C@H](C)N/C(C)=C1\C(=O)C=C(C)OC1=O	15%
CC1=CC(=O)/C(=C(/C)NCc2ccccc2)C(=O)O1	20.1%
CC(=O)C1C(=O)C=C(C)OC1=O (configuration not stated) [DEHYDROACETIC ACID]	36.7%

What follows are compounds tested on Sorghum bicolor (assay: Phytotoxic activity against Sorghum bicolor seeds assessed as inhibition of radicle growth at 10^-3 mol/l at 25 degC after 72 hr by filter-paper based radicle elongation assay).
Type: functional
Procedure, shortened: as §1

SMILES	inhibition at 1000 µM
COC(=O)[C@@H](N/C(C)=C1\C(=O)C=C(C)OC1=O)C(C)C	70.5%
COC(=O)[C@H](C)N/C(C)=C1\C(=O)C=C(C)OC1=O	71.7%
COC(=O)CN/C(C)=C1\C(=O)C=C(C)OC1=O	59.3%
CC1=CC(=O)/C(=C(/C)Nc2cc(Cl)c([N+](=O)[O-])cc2O)C(=O)O1	64.4%
CC1=CC(=O)/C(=C(/C)Nc2cc([N+](=O)[O-])ccc2O)C(=O)O1	55.6%
CC[C@H](C)N/C(C)=C1\C(=O)C=C(C)OC1=O	79.3%
CC1=CC(=O)/C(=C(/C)NCc2ccccc2)C(=O)O1	70.8%
CC(=O)C1C(=O)C=C(C)OC1=O (configuration not stated) [DEHYDROACETIC ACID]	82.7%

Each compound was assayed on Sorghum bicolor (assay: Phytotoxic activity against Sorghum bicolor seeds assessed as inhibition of radicle growth at 10^-4 mol/l at 25 degC after 72 hr by filter-paper based radicle elongation assay).
Type: functional
Procedure, shortened: as §1

SMILES	inhibition at 100 µM
COC(=O)[C@@H](N/C(C)=C1\C(=O)C=C(C)OC1=O)C(C)C	17.2%
COC(=O)[C@H](C)N/C(C)=C1\C(=O)C=C(C)OC1=O	21.6%
COC(=O)CN/C(C)=C1\C(=O)C=C(C)OC1=O	7%
CC1=CC(=O)/C(=C(/C)Nc2cc(Cl)c([N+](=O)[O-])cc2O)C(=O)O1	4.3%
CC1=CC(=O)/C(=C(/C)Nc2cc([N+](=O)[O-])ccc2O)C(=O)O1	3.9%
CC[C@H](C)N/C(C)=C1\C(=O)C=C(C)OC1=O	46.2%
CC1=CC(=O)/C(=C(/C)NCc2ccccc2)C(=O)O1	45%
CC(=O)C1C(=O)C=C(C)OC1=O (configuration not stated) [DEHYDROACETIC ACID]	34.6%

What follows are compounds tested on Urochloa decumbens (assay: Stimulation of aerial parts development in Urochloa decumbens pregerminated seeds at 5x10'-4 mol/l at 28 degC after 24 to 48 hr by sand based radicle elongation assay).
Type: functional

SMILES	Activity
COC(=O)[C@@H](N/C(C)=C1\C(=O)C=C(C)OC1=O)C(C)C	46%
CC1=CC(=O)/C(=C(/C)Nc2cc(Cl)c([N+](=O)[O-])cc2O)C(=O)O1	20%
CC(=O)C1C(=O)C=C(C)OC1=O (configuration not stated) [DEHYDROACETIC ACID]	41%

What follows are compounds tested on Urochloa decumbens (assay: Stimulation of root biomass development in Urochloa decumbens pregerminated seeds at 5x10'-4 mol/l at 28 degC after 24 to 48 hr by sand based radicle elongation assay).
Type: functional

SMILES	Activity
COC(=O)[C@@H](N/C(C)=C1\C(=O)C=C(C)OC1=O)C(C)C	46%
CC1=CC(=O)/C(=C(/C)Nc2cc(Cl)c([N+](=O)[O-])cc2O)C(=O)O1	24%
CC(=O)C1C(=O)C=C(C)OC1=O (configuration not stated) [DEHYDROACETIC ACID]	68%

The compounds below were run on Urochloa decumbens (assay: Phytotoxicity against Urochloa decumbens pregerminated seeds assessed as inhibition of aerial parts development at 5x10'-4 mol/l at 28 degC after 24 to 48 hr by sand based radicle elongation assay).
Type: functional

SMILES	inhibition at 500 µM
COC(=O)[C@H](C)N/C(C)=C1\C(=O)C=C(C)OC1=O	33%
COC(=O)CN/C(C)=C1\C(=O)C=C(C)OC1=O	33%
CC1=CC(=O)/C(=C(/C)Nc2cc([N+](=O)[O-])ccc2O)C(=O)O1	15%
CC[C@H](C)N/C(C)=C1\C(=O)C=C(C)OC1=O	71%
CC(=O)C1C(=O)C=C(C)OC1=O (configuration not stated) [DEHYDROACETIC ACID]	8%

Each compound was assayed on Ipomoea grandifolia (assay: Phytotoxicity against Ipomoea grandifolia seeds assessed as inhibition of root biomass development at […] measured at 21 days after seed sowing by green house trials).

SMILES	inhibition (INH)
COC(=O)[C@@H](N/C(C)=C1\C(=O)C=C(C)OC1=O)C(C)C	65.3%
COC(=O)[C@H](C)N/C(C)=C1\C(=O)C=C(C)OC1=O	61.7%
COC(=O)CN/C(C)=C1\C(=O)C=C(C)OC1=O	34.3%
CC1=CC(=O)/C(=C(/C)Nc2cc(Cl)c([N+](=O)[O-])cc2O)C(=O)O1	32%
CC1=CC(=O)/C(=C(/C)Nc2cc([N+](=O)[O-])ccc2O)C(=O)O1	79.9%
CC[C@H](C)N/C(C)=C1\C(=O)C=C(C)OC1=O	83%
CC1=CC(=O)/C(=C(/C)NCc2ccccc2)C(=O)O1	79.6%
CC(=O)C1C(=O)C=C(C)OC1=O (configuration not stated) [DEHYDROACETIC ACID]	40.7%
